The list is not random: actives were taken first. Their share in the collection is about 2.2%.
Bcl-xL primary = inhibitors of human Bcl-xL. GST-Bcl-xL / FITC-Bim BH3 peptide fluorescence polarization. inhibition, % at 10.9 µM. 0.7% of 320,000 active. AID 2129;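 active means inhibition above the mean of all tested compounds plus 3 SD, cutoff set per campaign, cut at about 30% in these data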;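 further: 0% = DMSO wells and 100% = unlabeled Bim-BH3 peptide competitor; inhibitors lower millipolarization by displacing the labeled peptide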
Target sequence (Q07817 whole entry, looked up): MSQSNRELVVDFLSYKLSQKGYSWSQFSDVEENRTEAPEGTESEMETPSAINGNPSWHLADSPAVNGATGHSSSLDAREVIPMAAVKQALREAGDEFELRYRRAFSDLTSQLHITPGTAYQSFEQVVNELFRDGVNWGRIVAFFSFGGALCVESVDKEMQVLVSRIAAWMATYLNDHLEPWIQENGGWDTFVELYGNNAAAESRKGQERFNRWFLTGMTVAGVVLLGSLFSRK
MEX-5 binding = C. elegans MEX-5 TCR-2 RNA binding activity | Q9XUB2 | MEX-5/FITC-TCR2 RNA binding, fluorescence polarization; active compounds read low | activity score (negative = inhibition of binding), % at 10 µM | 0.38% of 300,000 active | AID 1832;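 active means inhibition past about -25% in most replicates, and total fluorescence under double the plate's negative control median, limit read from the data; inconclusive means replicates evenly split on the limit, or fluorescence at least double controls; inactive means too little inhibition in most replicates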;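 further: 0% = DMSO and -100% = 5 µM competing unlabeled TCR2 RNA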
Target sequence (Q9XUB2 whole entry, looked up): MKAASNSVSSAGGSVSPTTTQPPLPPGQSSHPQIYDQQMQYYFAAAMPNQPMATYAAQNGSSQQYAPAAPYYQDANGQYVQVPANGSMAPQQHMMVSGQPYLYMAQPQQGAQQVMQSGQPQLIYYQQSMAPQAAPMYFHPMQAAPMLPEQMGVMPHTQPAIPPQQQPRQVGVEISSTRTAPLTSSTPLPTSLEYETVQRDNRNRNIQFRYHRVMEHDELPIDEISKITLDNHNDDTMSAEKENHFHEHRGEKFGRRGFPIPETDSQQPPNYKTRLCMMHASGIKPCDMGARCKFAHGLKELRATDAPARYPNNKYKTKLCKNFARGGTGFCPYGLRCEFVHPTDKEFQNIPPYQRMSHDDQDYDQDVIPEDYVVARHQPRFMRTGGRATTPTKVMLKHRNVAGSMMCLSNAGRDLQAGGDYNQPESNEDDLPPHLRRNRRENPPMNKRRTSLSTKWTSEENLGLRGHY
GLD-1 TGE inh = GLD-1-TGE RNA interaction inhibition (C. elegans) | Q17339 | purified GLD-1 + fluorescein TGE RNA, fluorescence polarization | inhibition, % at 5.96 µM | 0.44% of 320,000 active | AID 2280;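 active means percent inhibition above a per-plate cutoff, the plate mean of test compounds plus 3 SD, cut at about 30% in these data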;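 further: 0% = DMSO wells with GLD-1 and probe and 100% = wells lacking GLD-1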
VIM-2 inh = inhibitors of Pseudomonas aeruginosa VIM-2 metallo-beta-lactamase; 0.89% of 290,000 active; inhibition, % at 5.6 µM; purified VIM-2, nitrocefin hydrolysis, epi-absorbance fluorescence;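 active means inhibition above the mean of all tested compounds plus 3 SD, cutoff set per screening run, cut at about 7.5% in these data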;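 further: red hydrolysis product quenches plate fluorescence so inhibitors raise well fluorescence; 0% = enzyme with DMSO and 100% = DMSO without enzyme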
EBV gp42 block = inhibitors of Epstein-Barr virus glycoprotein 42 | AID 1085 | 0.42% of 220,000 active | Fluorescence polarization binding assay, mP read-out | inhibition, % (tested at 21.74 µM); in the data active means inhibition above about 50%
IMP-1 inhibitor = blocks Pseudomonas aeruginosa IMP-1 metallo-beta-lactamase. purified IMP-1, nitrocefin hydrolysis, epi-absorbance fluorescence. AID 1556. 0.45% of 290,000 active. inhibition, % at 5.6 µM;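 active means inhibition above the mean plus 3 SD of all compounds in the same screening run, cut at about 4.5% in these data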;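 further: 0% = IMP-1 with DMSO and 100% = DMSO wells lacking enzyme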
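System: Purified recombinant IMP-1 metallo-beta-lactamase enzyme | Measured by: Fluorescence quenching readout, ex 480/em 530 nm | Replication: Singlicate | Incubation: 15 min preincubation plus 25 min reaction at 25 °C | Evaluation: Percent inhibition from optical density relative to buffer-blank wells | Benchmarks: DMSO with and without IMP-1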
* marks the source's active call; other numbers are inactive results; ? = inconclusive; . = not tested or not shown.

SMILES	Bcl-xL primary	MEX-5 binding	GLD-1 TGE inh	VIM-2 inh	EBV gp42 block	IMP-1 inhibitor
Brc1ccccc1Cn1cnc2ccccc21	76.1*	2.7	3.5	-1.2	.	-2.3
CC(CO)(CO)NCc1ccc(-c2ccccc2)cc1	5.1	1.1	0.0	-1.4	0.3	-1.8
CN(C)CCCNc1c2ccccc2nc2ccccc12	13.6	2.7	-1.0	12.1*	.	-1.1
C[C@@H]1O[C@@H](O[C@H]2[C@H](Oc3cc(O)c4c(c3)OC(c3ccc(O)cc3)CC4=O)O[C@H](CO)[C@@H](O)[C@@H]2O)[C@H](O)[C@H](O)[C@H]1O (stereo partly drawn)	4.3	-0.5	1.6	.	.	.
COc1ccc(Cn2c(-c3ccc(OC)cc3)n[nH]c2=S)cc1	-9.1	-6.0	2.0	10.5*	.	-2.8
O=C(N/N=C/C=C/c1ccc([N+](=O)[O-])cc1)c1cccs1	0.0	-72.0*	-22.2	-2.6	-50.5	-1.9
CCCCn1c(N)c(N(CC(C)C)C(=O)c2ccc(F)c(S(=O)(=O)N3CCOCC3)c2)c(=O)[nH]c1=O	-1.8	0.0	2.0	.	.	.
O=C(C1=C(O)C(=O)N(CCc2ccccc2)C1c1cccnc1)c1ccco1 (stereo not drawn)	6.4	0.8	7.6	4.0	-0.1	5.9*
Fc1cccc(CSc2nnc3c(n2)[nH]c2ccccc23)c1	-2.2	-0.7	5.4	-1.0	-10.7	-0.9
NS(=O)(=O)c1ccc(CNC(=O)c2cc(-c3ccccn3)nc3ccc(Cl)cc23)cc1	40.6*	2.0	13.9	-3.5	31.1	-4.4
Cc1c2cnn(CC(=O)Nc3c(F)c(F)cc(F)c3F)c(=O)c2c(C)n1Cc1ccccc1F	35.3*	0.3	3.3	-0.5	13.0	-1.1
Cc1c(CC(=O)O)c(=O)oc2c(C)c(OCc3ccc(F)cc3Cl)ccc12	4.9	-1.1	-1.8	-1.9	.	20.4*
N#Cc1ccccc1CN1C(=O)c2ccccc2S1(=O)=O	2.0	-2.5	1.9	-1.2	.	-1.1
CCOc1ccc2[nH]c(C)c(CN3CCN(CC)CC3)c(=O)c2c1	-1.1	0.7	3.4	-1.8	-11.9	5.2*
CCN1CCN(c2ccc(NC(=O)c3cccc(OCc4ccccc4)c3)cc2)CC1	5.5	-0.5	2.6	5.4	3.6	-2.6
COC(=O)c1c(NC(=O)c2ccco2)sc(C(=O)N(C)C)c1C	8.0	-1.5	-1.9	12.1*	-16.8	0.9
Cc1nn(-c2ccc([N+](=O)[O-])cc2)c2c1C(c1cccc(Br)c1)N1C(=N2)C(=O)Nc2ccccc21 (stereo not drawn)	3.1	-3.7	4.1	-1.0	4.5	-1.4
CC(NC(=O)c1ccccc1F)c1nnc(SCC(=O)NC2=NCCS2)n1C (stereo not drawn)	-4.0	-0.9	4.0	-2.0	.	-3.3
COc1cccc(NC(=O)CN(C)C(=O)CCCc2nc3ccccc3c(=O)[nH]2)c1	4.1	.	-4.0	.	.	.
O=C(NCCCN1CCOCC1)c1cccc(NS(=O)(=O)c2ccc(Br)cc2)c1	-3.1	.	0.3	.	.	.
Cn1c2ccccc2c(=O)c2ccc(-c3ccc4c(c3)OCO4)cc21	8.9	0.5	5.8	9.3*	.	-0.7
CCCCc1ccc(NC(=O)CN2NS(=O)(=O)c3ccccc3C2=O)cc1	1.2	0.3	3.0	-0.1	8.6	5.5*
O=C(CCCN1C(=O)/C(=C/c2cccc(Br)c2)SC1=S)N1CCOCC1	-1.2	1.1	2.2	-2.5	.	-2.9
CC[C@H](C)[C@@H](CN[C@H](CCCCNC)CNC)NCC1CCCC1	9.0	1.9	-5.4	12.0*	.	-2.8
CCCCn1c(=N)c(S(=O)(=O)c2ccc(Br)cc2)cc2c(=O)n3cccc(C)c3nc21	-5.9	-1.9	-7.1	-5.7	.	-3.6
SMILES	Bcl-xL primary	MEX-5 binding	GLD-1 TGE inh	VIM-2 inh	EBV gp42 block	IMP-1 inhibitor
CC(Oc1ccccc1Cl)C(=O)Nc1ccc(S(=O)(=O)Nc2nccs2)cc1 (stereo not drawn)	3.7	-1.2	3.6	.	.	.
COc1cc(/C=C2\SC(=O)N(Cc3ccc(Cl)cc3)C2=O)cc([N+](=O)[O-])c1O	.	.	.	-0.8	90.0*	-2.9
CCOc1cc(/C=C2\SC(=Nc3ccc(CC)cc3)NC2=O)ccc1OCC(=O)O	7.0	-43.6*	-6.1	0.1	.	1.1
COc1ccc(/C=C2\SC(=S)N(CCC(=O)N3CCOCC3)C2=O)cc1	2.2	2.3	1.7	-2.7	.	-0.1
Cc1ccc(C2C(C(=O)c3ccco3)=C(O)C(=O)N2c2nnc(C)s2)cc1 (stereo not drawn)	30.6*	-10.8	33.8*	0.8	76.9*	1.4
c1csc(C2Nc3cccc4cccc(c34)N2)c1	60.5*	-3.3	20.5	1.8	6.2	0.7
COc1ccc2c(c1OC)C(=O)OC2	-2.5	1.2	-1.7	0.3	-17.5	-0.2
CCC(C)(C)C1CCC(NC(=O)N2CCN(c3ccccc3O)CC2)CC1 (stereo not drawn)	10.3	-1.2	0.9	-3.1	.	-1.7
CC(CC1C(C#N)=C(N)SC(N)=C1C#N)c1ccccc1 (stereo not drawn)	-22.3	-0.5	-36.8	-1.9	-39.0	5.1*
O=C1N(O)C2(C=CCCC2)/C(=N\O)C12CCCCC2 (stereo not drawn)	-1.7	2.5	4.9	10.4*	-29.9	1.4
CC1CCc2nn(CC(=O)NCCN3CCCCC3C)cc2C1 (stereo not drawn)	17.4	-35.0*	4.5	-5.2	5.0	-2.3
CC(=O)Oc1ccc2c(c1)O/C(=C\c1ccncc1)C2=O	125.9*	?	92.6*	0.9	77.1*	-1.7
O=C(O)c1ccc2c(c1)C(=O)/C(=C\c1ccco1)C2=O	40.7*	?	27.0	2.4	11.5	-0.9
CC(C)Cn1c(=O)c(C(=O)Nc2ccccc2S(N)(=O)=O)c(O)c2ccccc21	-2.8	3.1	2.6	-2.8	-8.7	-4.1
CC(=O)c1cccc(NS(=O)(=O)c2ccc3c(c2)N(C(C)=O)CCO3)c1	4.0	1.1	-2.1	-2.5	.	-2.6
CCOC(=O)c1c[nH]c2c(C(=O)c3ccccc3)cc(Cl)cc2c1=O	.	0.5	.	7.7*	.	-3.3
COC(=O)COc1ccc2c(c1)O/C(=C\c1ccco1)C2=O	75.5*	-0.2	-3.9	-1.7	.	-1.5
COC(=O)C1CCN(S(=O)(=O)CCNC(=O)c2ccc3c(c2)OCO3)CC1	-1.9	1.3	0.0	.	.	.
Cc1cc(=O)n2[nH]c(SCc3ccccc3)nc2n1	-1.0	2.2	0.8	-0.9	-14.9	-2.1
COc1ccc(-c2nn(-c3ccccc3)cc2C(=O)NC(=S)N2CCOCC2)cc1OC	0.1	.	0.7	.	.	.
O=C(NC12CC3CC(CC(C3)C1)C2)OCCNC1CCCCC1	5.8	0.1	-1.8	0.5	3.8	4.5*

Source: PubChem (several laboratories)
